The list is not random: actives were taken first. Their share in the collection is about 8.4%.
Ecoli tolC = E. coli tolC mutant growth inhibition; 65,000 compounds, 2.2% hits; growth inhibition, % at 10 µM (by protocol); AID 573; E. coli BW25113 tolC mutant growth, OD615;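 active = growth inhibition at or above a cutoff equal to the mean over every tested compound plus 3 SD, cut at about 60% in these data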;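 also: growth measured after 20 h incubation at 37 °C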
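Material: E. coli BW25113 ΔtolC::kan, tolC deletion mutant strain. Measure: percent growth inhibition. Schedule: 37 °C, 20 h exposure. Doses: single-point testing at 10 µM. Signal: A615 absorbance measurement. Buffer or medium: kanamycin-containing LB broth (50 µg/mL).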
PostGolgi ctrl = yeast control strain growth, post-Golgi counter-screen; AID 738; inhibition, % at 10 µM; 98,000 compounds, 5% hits; efflux-deficient yeast background strain, growth absorbance A615, 16 h
PostGolgi yeast = growth inhibition of a yeast mutant, post-Golgi transport screen | post-Golgi transport phenotypic cell assay | inhibition, % at 10 µM | 98,000 compounds, 0.9% hits | AID 739;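 also: yeast cells grown in 1536-well plates; yeast grown about 18 h at 30C before absorbance read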
Cav3 T inh = blocks human Cav3.2 T-type calcium channel | O95180 | Cav3.2-expressing cells, Fluo-4 calcium fluorescence FDSS; active compounds read low | B-score at 10 µM | 100,000 compounds, 4% hits;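 active = single-dose well whose peak fluorescence ratio is a statistical outlier from its plate by either plate-standardised score or position-corrected B-score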
Target sequence (O95180 whole entry, looked up): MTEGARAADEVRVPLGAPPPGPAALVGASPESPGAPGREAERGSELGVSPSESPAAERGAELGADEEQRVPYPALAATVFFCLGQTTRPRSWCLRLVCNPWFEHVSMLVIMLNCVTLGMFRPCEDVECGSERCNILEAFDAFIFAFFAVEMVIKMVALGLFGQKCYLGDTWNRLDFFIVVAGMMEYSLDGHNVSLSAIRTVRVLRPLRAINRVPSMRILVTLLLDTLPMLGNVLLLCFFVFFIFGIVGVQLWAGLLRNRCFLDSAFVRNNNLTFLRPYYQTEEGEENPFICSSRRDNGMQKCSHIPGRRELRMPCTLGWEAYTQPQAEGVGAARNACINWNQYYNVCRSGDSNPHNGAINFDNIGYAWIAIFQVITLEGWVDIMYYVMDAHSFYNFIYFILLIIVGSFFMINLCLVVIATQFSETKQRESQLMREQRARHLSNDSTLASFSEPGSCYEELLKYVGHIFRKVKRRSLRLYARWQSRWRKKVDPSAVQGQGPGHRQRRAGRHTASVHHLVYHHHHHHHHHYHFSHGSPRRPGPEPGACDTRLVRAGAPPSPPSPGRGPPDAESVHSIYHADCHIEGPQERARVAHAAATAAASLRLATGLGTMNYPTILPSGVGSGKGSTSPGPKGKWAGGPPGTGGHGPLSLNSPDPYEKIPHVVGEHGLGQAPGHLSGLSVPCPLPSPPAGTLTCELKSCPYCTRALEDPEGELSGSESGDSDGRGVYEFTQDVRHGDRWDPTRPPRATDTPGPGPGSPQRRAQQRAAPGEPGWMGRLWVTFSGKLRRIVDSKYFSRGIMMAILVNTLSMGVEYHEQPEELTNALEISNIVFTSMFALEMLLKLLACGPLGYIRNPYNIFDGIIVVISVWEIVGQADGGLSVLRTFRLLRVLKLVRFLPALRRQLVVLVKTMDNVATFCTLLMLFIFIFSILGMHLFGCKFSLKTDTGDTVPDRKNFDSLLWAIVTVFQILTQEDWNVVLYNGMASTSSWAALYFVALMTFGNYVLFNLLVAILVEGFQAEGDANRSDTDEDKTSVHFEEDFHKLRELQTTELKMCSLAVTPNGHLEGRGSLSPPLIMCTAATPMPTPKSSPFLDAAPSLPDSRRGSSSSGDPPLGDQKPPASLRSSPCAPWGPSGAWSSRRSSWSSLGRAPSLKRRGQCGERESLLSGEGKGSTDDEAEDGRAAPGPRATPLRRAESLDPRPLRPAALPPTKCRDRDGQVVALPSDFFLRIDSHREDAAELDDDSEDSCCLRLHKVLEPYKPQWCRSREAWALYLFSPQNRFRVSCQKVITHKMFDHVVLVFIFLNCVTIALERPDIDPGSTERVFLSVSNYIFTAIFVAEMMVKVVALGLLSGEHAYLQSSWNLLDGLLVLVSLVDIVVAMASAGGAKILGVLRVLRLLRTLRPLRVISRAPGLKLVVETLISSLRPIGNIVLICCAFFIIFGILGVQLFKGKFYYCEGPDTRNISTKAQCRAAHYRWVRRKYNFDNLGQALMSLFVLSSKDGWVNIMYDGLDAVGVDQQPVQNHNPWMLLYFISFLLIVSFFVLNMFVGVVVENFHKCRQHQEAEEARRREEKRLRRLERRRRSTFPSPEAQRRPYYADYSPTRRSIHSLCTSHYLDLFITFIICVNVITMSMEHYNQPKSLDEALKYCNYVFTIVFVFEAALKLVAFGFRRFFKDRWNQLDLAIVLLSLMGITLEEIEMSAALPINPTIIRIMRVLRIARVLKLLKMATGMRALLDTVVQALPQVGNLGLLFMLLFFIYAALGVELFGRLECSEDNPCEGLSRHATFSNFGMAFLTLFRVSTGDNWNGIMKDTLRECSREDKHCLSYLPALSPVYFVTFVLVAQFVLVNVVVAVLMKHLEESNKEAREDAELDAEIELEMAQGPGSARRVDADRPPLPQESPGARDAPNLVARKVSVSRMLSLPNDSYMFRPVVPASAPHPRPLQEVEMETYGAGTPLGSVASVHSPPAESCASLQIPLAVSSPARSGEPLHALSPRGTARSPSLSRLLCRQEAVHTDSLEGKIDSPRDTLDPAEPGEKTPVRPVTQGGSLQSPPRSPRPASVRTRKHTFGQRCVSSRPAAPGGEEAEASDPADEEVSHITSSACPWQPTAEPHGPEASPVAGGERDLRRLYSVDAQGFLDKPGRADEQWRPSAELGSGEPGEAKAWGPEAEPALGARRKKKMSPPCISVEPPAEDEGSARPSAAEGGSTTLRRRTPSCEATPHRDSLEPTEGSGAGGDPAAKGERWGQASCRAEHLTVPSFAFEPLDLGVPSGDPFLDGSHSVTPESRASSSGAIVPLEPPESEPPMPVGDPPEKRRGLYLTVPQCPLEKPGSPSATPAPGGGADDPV
Ecoli WT expand = blocks growth of wild type E. coli BW25113 | OD600 absorbance | growth inhibition, % at 100 µM | 98,000 compounds, 0.15% hits;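 active = growth inhibition above about 50% at one test dose, limit read from the data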;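 also: growth measured after 20 h incubation at 37 °C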
Starred values were filed as active, the others as inactive; · = no result shown. Rule as the data show it, unless noted: active = inhibition above about 30%; inactive = the rest.

SMILES | Ecoli tolC | PostGolgi ctrl | PostGolgi yeast | Cav3 T inh | Ecoli WT expand
COC(=O)[C@@]1(Cc2ccc(OC)cc2)[C@H]2c3cc(C(=O)N4CCCC4)n(Cc4ccc(C)o4)c3C[C@H]2CN1C(=O)c1ccccc1 | · | · | · | -1.53 | ·
COc1ccc(C)cc1NC(=O)CN(Cc1nnc(-c2ccc(Cl)cc2)o1)C1CCCC1 | 21.3 | 10.4 | -3.7 | -4.17* | -14.0
NC1=NC(=Nc2ccccc2)c2ccccc21 | -23.9 | 7.9 | 7.2 | 0.183 | -3.0
Nc1cc(C(=O)O)ccc1Nc1ccc(F)c(F)c1 | -0.7 | 25.3 | -20.2 | -0.0151 | 8.0
CCOC(=O)CC(N)c1ccc2c(c1)OCO2 (configuration not stated) | -20.4 | 8.6 | 4.7 | 0.187 | 3.0
O=C(CN1CCN(C2CCCCC2)CC1)c1ccc2cc[nH]c2c1 | 1.5 | 5.2 | -1.3 | · | 0.0
O=C(c1cc2ccccc2oc1=O)N(Cc1cccs1)Cc1ccccc1Cl | · | · | · | -7.12* | ·
O=C(CSc1nnc(Cc2cccs2)n1-c1ccccc1)Nc1ccc2c(c1)OCCO2 | 27.2 | 24.1 | -0.6 | -4.84* | -11.0
CCOC(=O)c1[nH]c(C)c(C(=O)NCc2cccnc2)c1C | -20.7 | -0.3 | 1.0 | 0.809 | 2.0
N#C/C(=C\c1cccs1)Sc1nc2ccccc2s1 | 70.0* | 35.5* | -5.8 | · | -21.0
OCc1cn(-c2ccccc2)nc1-c1ccc2c(c1)OCCO2 | 25.2 | 13.0 | -6.8 | 0.268 | 1.0
COc1ccc(OC)c(S(=O)(=O)N2CCCCCC2)c1 | 7.1 | -9.1 | 4.7 | 0.193 | 4.0
Cc1occc1C(=O)Nc1sc2c(c1C(N)=O)CCCCC2 | 1.1 | 31.0* | -0.3 | 0.204 | 0.0
O=C1c2ccccc2C(=O)N1CCc1nc2ccccc2c(=O)n1CCCn1ccnc1 | -2.5 | -3.8 | -4.7 | 0.955 | -3.0
O=C(CCC1CCCC1)N1CCN(C(=O)c2cccnc2)CC1 | 1.3 | -3.6 | 1.4 | -0.217 | 7.0
COc1ccc(C(=O)c2c(C(F)(F)F)oc3c2C(=O)c2ccccc2C3=O)cc1OC | · | 26.5 | 36.8* | 0.769 | -7.0
CCOC(=O)COc1ccc(S(=O)(=O)c2ccc(OCC(=O)OCC)cc2)cc1 | · | -2.4 | 2.4 | -6.05* | 2.0
Cc1ccccc1N(CC(=O)NC1CCCC1)C(=O)c1oc(C(C)(C)C)cc1C | · | 9.3 | -3.6 | -4.24 | 0.0
CCCOC(=O)/C(C(N)=NCc1ccccc1)=C(\O)OCCC | 61.5* | 7.9 | -0.6 | -2.09 | 13.0
O=Cc1cn(CC(=O)N2CCCc3ccccc32)c2ccccc12 | · | · | · | 0.893 | ·
CC(C)NC(=O)CCCOc1ccc(Cl)cc1Cl | · | -3.4 | -8.6 | -0.452 | -10.0
COc1ccc(NC(=O)C23CC4CC(C2)CC(n2cnc(Br)n2)(C4)C3)c(OC)c1 | · | 8.6 | -4.3 | 3.36* | -3.0
CC1(C)CC(n2c(NCCO)nc3c(c2=O)C2(CCCC2)Cc2ccccc2-3)CCO1 (configuration not stated) | 37.2 | 25.6 | 4.4 | -4.29* | 0.0
Cc1cccc(C)c1NC(=O)C1(NC(=O)C2CCCN2C(=O)OC(C)(C)C)CCCCC1 (configuration not stated) | 1.1 | 7.0 | -1.3 | 0.467 | 10.0
O=C(CSc1nccn1-c1cccc(Cl)c1)Nc1ccc2c(c1)OCCO2 | 45.0 | 6.7 | -3.5 | -3.68* | -10.0
SMILES | Ecoli tolC | PostGolgi ctrl | PostGolgi yeast | Cav3 T inh | Ecoli WT expand
O=C(CSc1nc2ccccc2s1)NCCOc1ccc(Cl)cc1 | · | 28.9 | -9.5 | -6.19* | -16.0
COC(=O)c1cccc2c1-c1ccccc1/C2=N/O | 18.6 | 47.4* | -8.7 | · | -1.0
O=C(c1cc(-c2ccccc2)on1)N1CCCC1 | -1.7 | 13.2 | -6.3 | 0.677 | -1.0
CC1CCN(c2cc(C#N)c(C#N)cc2[N+](=O)[O-])CC1 | · | 76.4* | -0.3 | -0.0263 | -7.0
N#Cc1ccc(-c2ccc(OCC(O)Cn3nnc4ccccc43)cc2)cc1 (configuration not stated) | 5.7 | 34.7* | -1.5 | 1.1 | -7.0
CCCC(c1nnnn1Cc1cccs1)N1CCN(c2nc3ccccc3s2)CC1 (configuration not stated) | 28.9 | 18.5 | 47.1* | 0.46 | -16.0
CCOC(=O)N1CCC(N2C(=O)c3ccc(C(=O)NC4CCCCCC4)cc3C2=O)CC1 | -3.9 | · | · | · | ·
CCOC(=O)c1c(-c2ccccc2)nc2ccc(C)cn12 | · | 31.3* | -36.2 | -0.0312 | 11.0
CCCCCOc1ccc(Cl)cc1CN1CCOCC1 | -1.8 | 25.9 | 57.6* | -0.31 | 1.0
C#CCNC(=O)C1=C[C@H](c2cn(C(C)=O)c3ccccc23)[C@@H](CCCO)[C@H](OCC)O1 | · | · | · | -0.0399 | ·
CCOC(=O)C1=C(CNCc2ccccc2Cl)NC(=O)NC1c1ccc2c(c1)OCO2 (configuration not stated) | 11.3 | 38.8* | -7.5 | -0.023 | -1.0
CC(C)=CCC12Oc3cc(O)ccc3C1(O)Oc1cc3c(c(O)c1C2=O)C=CC(C)(C)O3 (configuration not stated) | · | · | · | -0.332 | ·
CCn1nc([N+](=O)[O-])c(C(C#N)c2nc3cc(C(F)(F)F)ccc3s2)c(Cl)c1=O (configuration not stated) | · | 35.5* | 17.3 | -5.16* | 1.0
Cc1ccccc1C(=O)N1CCC(C(=O)Nc2ccc3c(c2)OCCO3)CC1 | · | 2.2 | -1.7 | -0.257 | -2.0
Cc1cnc(-c2nnc(N(C)C(=O)c3cnccn3)s2)cn1 | -23.8 | · | · | · | ·
Cc1ccc(NC(=O)Cc2nnc(SCC(=O)c3ccc(Br)cc3)n2C)cc1Cl | · | 13.1 | 1.6 | · | 0.0
CCOC(=O)CSc1nc(N(C)C)nc(N(C)C#N)n1 | -0.1 | 14.9 | 2.9 | · | -4.0
CCN1CCN(Cc2ccccc2NC(=O)Nc2ccc(C)cc2)CC1 | -6.2 | 34.9* | -2.5 | 0.279 | 7.0
CC(=O)N1CCC(N(CCCOC(C)C)C(=O)Nc2ccc(Cl)cc2)CC1 | 0.5 | · | · | -0.0272 | ·
CCCCCCn1c(COc2ccccc2F)nnc1SCC(=O)N1c2ccccc2NC(=O)C1(C)C | · | 0.7 | -4.2 | -5.92* | -7.0
O=C(Nc1ccc(F)cc1)C1CCC(N2C(=O)c3ccccc3C2=O)CC1 (configuration not stated) | 17.2 | -7.3 | -0.6 | -0.032 | -19.0
COc1ccc(C(CC(=O)NCc2ccco2)c2ccc(F)cc2)cc1 (configuration not stated) | · | 23.0 | 1.7 | -3.01 | -14.0
Cc1ccc(N(CC(=O)N2CCc3ccccc32)C2=NC(=O)CS2)cc1 | 9.6 | 5.5 | -0.3 | -4.3* | 8.0
COC(=O)c1ccc2c(=O)n(CC3CCCO3)c(SCC(=O)Nc3ccccc3OC)nc2c1 (configuration not stated) | 16.4 | 32.8* | -8.8 | 0.106 | -10.0
COc1cc(NC(=O)CC2NCCNC2=O)cc(OC)c1 (configuration not stated) | · | 7.4 | -1.4 | -3.66 | -2.0
Cc1ccc(-n2ncc(C(=O)NCc3ccc4c(c3)OCO4)c2NC(=O)c2ccco2)cc1C | 11.3 | -3.6 | 2.6 | -6.21* | -4.0
O=C(CCn1c(=O)[nH]c2ccccc2c1=O)N1CCN(c2cccc(C(F)(F)F)c2)CC1 | 14.0 | 0.0 | 4.4 | -0.824 | 7.0
CC(=O)c1cccc(NC2c3ccccc3C(=O)N2Cc2ccc3c(c2)OCO3)c1 (configuration not stated) | 5.0 | 18.0 | -1.9 | -0.138 | 0.0
Cc1cc(NS(=O)(=O)c2ccccc2)cc(Cl)c1O | 15.5 | 11.6 | 1.1 | -1.47 | 10.0
CCOc1cc(C)c(S(=O)(=O)Nc2ccc(F)cc2)cc1C | · | 51.8* | -4.2 | -1.84 | 12.0

Assay outcomes: PubChem BioAssay, several laboratories
